{"data": "Results pooled from the literature", "PIK3CA": "Phosphatidylinositol 4,5-bisphosphate 3-kinase catalytic subunit alpha isoform (PIK3CA, Homo sapiens, UniProt P42336)", "PIK3CA C420R": "Phosphatidylinositol 4,5-bisphosphate 3-kinase catalytic subunit alpha isoform (PIK3CA, Homo sapiens, UniProt P42336, C420R)", "PIK3CA E545A": "Phosphatidylinositol 4,5-bisphosphate 3-kinase catalytic subunit alpha isoform (PIK3CA, Homo sapiens, UniProt P42336, E545A)", "PIK3CA H1047L": "Phosphatidylinositol 4,5-bisphosphate 3-kinase catalytic subunit alpha isoform (PIK3CA, Homo sapiens, UniProt P42336, H1047L)", "PIK3CA M1043I": "Phosphatidylinositol 4,5-bisphosphate 3-kinase catalytic subunit alpha isoform (PIK3CA, Homo sapiens, UniProt P42336, M1043I)", "PIK3CA E545K": "Phosphatidylinositol 4,5-bisphosphate 3-kinase catalytic subunit alpha isoform (PIK3CA, Homo sapiens, UniProt P42336, E545K)", "PIK3CA Q546K": "Phosphatidylinositol 4,5-bisphosphate 3-kinase catalytic subunit alpha isoform (PIK3CA, Homo sapiens, UniProt P42336, Q546K)", "PIK3CA H1047Y": "Phosphatidylinositol 4,5-bisphosphate 3-kinase catalytic subunit alpha isoform (PIK3CA, Homo sapiens, UniProt P42336, H1047Y)", "PIK3CA E542K": "Phosphatidylinositol 4,5-bisphosphate 3-kinase catalytic subunit alpha isoform (PIK3CA, Homo sapiens, UniProt P42336, E542K)", "note": "Each line is one published result; the experiments were not run side by side."}
{"Compound": "CN(C)c1nccc(-c2cnc3ncccn23)n1", "target": "PIK3CA", "assay": "binding", "setting": "1 µM", "remaining binding [%]": 71}
{"Compound": "C[C@@H]1CN(c2cc(-c3n[nH]c4ccc(OC5(C)CC5)cc34)ncn2)C[C@H](C)O1", "target": "PIK3CA C420R", "assay": "cell-free assay, competition with immobilised ligand", "setting": "0.1 µM", "remaining binding [%]": 72}
{"Compound": "COc1cnc(Nc2cccc(S(N)(=O)=O)c2)nc1N1CCN(c2ccccc2)CC1", "target": "PIK3CA E545A", "assay": "binding, competition with immobilised ligand", "setting": "1 µM", "remaining binding [%]": 100}
{"Compound": "O=C(Nc1c[nH]nc1C(=O)NC1CCNCC1)c1cc(F)cc(F)c1", "target": "PIK3CA H1047L", "assay": "binding, competition with immobilised ligand", "setting": "1 µM", "remaining binding [%]": 87}
{"Compound": "N[C@H]1CCN(c2nccc(-c3cnn4ncccc34)n2)C1", "target": "PIK3CA", "assay": "binding", "setting": "1 µM", "remaining binding [%]": 100}
{"Compound": "Nc1ncc2c(n1)-c1c([nH]c3ccc(C#CC4CC4)cc13)CCCC2", "target": "PIK3CA M1043I", "assay": "binding, competition with immobilised ligand", "setting": "1 µM", "remaining binding [%]": 62}
{"Compound": "CCOCCn1cc(C(=O)Nc2ccc(-n3nc(-c4cccnc4)cc3C(F)(F)F)cn2)ccc1=O", "target": "PIK3CA E545K", "assay": "cell-free assay, competition with immobilised ligand", "setting": "1 µM", "remaining binding [%]": 96}
{"Compound": "O=C(c1ccc(Nc2nccc(-c3cc4ccccc4s3)n2)cc1)N1CCC(N2CCCC2)CC1", "target": "PIK3CA Q546K", "assay": "binding, competition with immobilised ligand", "setting": "1 µM", "remaining binding [%]": 100}
{"Compound": "O=C(NCC1CCOCC1)c1n[nH]cc1NC(=O)c1c(F)cccc1F", "target": "PIK3CA H1047Y", "assay": "binding, competition with immobilised ligand", "setting": "1 µM", "remaining binding [%]": 100}
{"Compound": "Cc1cnn2ncc(-c3ccnc(N(C)C)n3)c2c1", "target": "PIK3CA H1047Y", "assay": "binding", "setting": "1 µM", "remaining binding [%]": 98}
{"Compound": "COc1cnc(Nc2cccc(S(N)(=O)=O)c2)nc1N1CCN(c2ccccc2)C(=O)C1", "target": "PIK3CA H1047L", "assay": "binding, competition with immobilised ligand", "setting": "1 µM", "remaining binding [%]": 90}
{"Compound": "O=C(NCCCN1CCOCC1)c1ccc(Nc2nccc(-c3cc4ccccc4s3)n2)cc1", "target": "PIK3CA E542K", "assay": "binding, competition with immobilised ligand", "setting": "1 µM", "remaining binding [%]": 41}
{"Compound": "CN(C(=O)c1ccccc1)c1cc(N(C)c2ccc3c(c2)CCc2ccc(C(=O)NCCN4CCOCC4)cc2C3=O)ccc1F", "target": "PIK3CA C420R", "assay": "cell-free assay, competition with immobilised ligand", "setting": "1 µM", "remaining binding [%]": 91}
{"Compound": "CN(c1nccc(-c2cnn3ncccc23)n1)C1CC1", "target": "PIK3CA E542K", "assay": "binding", "setting": "1 µM", "remaining binding [%]": 56}
{"Compound": "O=C(NS(=O)(=O)c1ccc(NCC2CCOCC2)c([N+](=O)[O-])c1)c1ccc(N2CCN(Cc3ccc(C(F)(F)F)cc3-c3ccc(Cl)cc3)CC2)cc1Oc1cnc2[nH]ccc2c1", "target": "PIK3CA", "assay": "cell-free assay, competition with immobilised ligand", "setting": "1 µM", "remaining binding [%]": 69}
{"Compound": "O=C(c1ccc(Nc2ncc(Cl)c(-c3ccc(Cl)s3)n2)cc1)N1CCC(N2CCCC2)CC1", "target": "PIK3CA E545A", "assay": "binding, competition with immobilised ligand", "setting": "1 µM", "remaining binding [%]": 100}
{"Compound": "O=C(Nc1cnc(Oc2ccc(F)cc2)nc1)N1CCc2ncccc2[C@@H]1c1ccc(F)cc1", "target": "PIK3CA H1047Y", "assay": "cell-free assay, competition with immobilised ligand", "setting": "1 µM", "remaining binding [%]": 100}
{"Compound": "COc1ncc2cc3ccccc3nc2c1C#N", "target": "PIK3CA H1047Y", "assay": "cell-free assay, competition with immobilised ligand", "setting": "5 µM", "remaining binding [%]": 86}
{"Compound": "O=C(NCCCN1CCOCC1)c1ccc(Nc2ncc(Cl)c(-c3ccc(Cl)s3)n2)cc1", "target": "PIK3CA C420R", "assay": "binding, competition with immobilised ligand", "setting": "1 µM", "remaining binding [%]": 100}
{"Compound": "O=S(=O)(NC1CCC(c2cc(F)ccc2F)(S(=O)(=O)c2ccc(Cl)cc2)CC1)C(F)(F)F (stereo not shown)", "target": "PIK3CA E542K", "assay": "cell-free assay, competition with immobilised ligand", "setting": "1 µM", "remaining binding [%]": 100}
{"Compound": "CCN1CCN(Cc2ccc(C(=O)Nc3ccc(C)c(Oc4ccc5c(c4)CC(=O)N5)c3)cc2C(F)(F)F)CC1", "target": "PIK3CA Q546K", "assay": "binding, competition with immobilised ligand", "setting": "1 µM", "remaining binding [%]": 100}
{"Compound": "CC1CCCN1c1nccc(-c2cnn3ncccc23)n1 (stereo not shown)", "target": "PIK3CA M1043I", "assay": "binding", "setting": "1 µM", "remaining binding [%]": 100}
{"Compound": "c1cncc(-c2cccc(Nc3nccc(NC4CCCCC4)n3)c2)c1", "target": "PIK3CA E545A", "assay": "binding, competition with immobilised ligand", "setting": "10 µM", "remaining binding [%]": 80}
{"Compound": "CN1CCN(c2ccc(Nc3nccc(-c4cccc([N+](=O)[O-])c4)n3)cc2C(F)(F)F)CC1", "target": "PIK3CA H1047L", "assay": "binding", "setting": "10 µM", "remaining binding [%]": 4.8}
{"Compound": "Cc1cnc(Nc2ccc(C(=O)N3CCC(N4CCCC4)CC3)cc2)nc1-c1cc2ccccc2s1", "target": "PIK3CA", "assay": "binding, competition with immobilised ligand", "setting": "1 µM", "remaining binding [%]": 97}
{"Compound": "C=CC(=O)N1CCC(C(=O)NCC(=O)N2CCN(c3nc(-c4cnc(N)nc4C(F)F)nc(N4CCOCC4)n3)CC2)CC1", "target": "PIK3CA C420R", "assay": "binding, competition with immobilised ligand", "setting": "1 µM", "remaining binding [%]": 0.6}
{"Compound": "Cc1c(C(=O)O)cc(-c2ccc(C3CCNCC3)cc2)c2ccc(-c3ccc(C(F)(F)F)cc3)cc12", "target": "PIK3CA M1043I", "assay": "cell-free assay, competition with immobilised ligand", "setting": "1 µM", "remaining binding [%]": 100}
{"Compound": "CNC(=O)[C@@H]1CC[C@@H](n2c(-c3ccc4cnccc4c3)nc3ccc(C(=O)NCc4cccc(C(N)=O)c4)cc32)C1", "target": "PIK3CA E545K", "assay": "binding, competition with immobilised ligand", "setting": "1 µM", "remaining binding [%]": 84}
{"Compound": "C[C@@H](c1ccc(-n2cnc3c(N)ncnc32)cc1)N1CCc2nn(C)c(Cc3ccccc3)c2C1=O", "target": "PIK3CA E545A", "assay": "binding, competition with immobilised ligand", "setting": "0.1 µM", "remaining binding [%]": 100}
{"Compound": "CN(C)c1ncc(F)c(-c2cnn3ncccc23)n1", "target": "PIK3CA", "assay": "binding", "setting": "1 µM", "remaining binding [%]": 77}
{"Compound": "CCC(=O)N[C@H]1CC[C@@H](C(=O)N(C)c2ccc(-c3nc4ccccc4o3)cc2)C1", "target": "PIK3CA E545K", "assay": "cell-free assay, competition with immobilised ligand", "setting": "1 µM", "remaining binding [%]": 74}
